We go through one compound from ChEMBL document CHEMBL1177681, “Hybrid diarylbenzopyrimidine non-nucleoside reverse transcriptase inhibitors as promising new leads for improved anti-HIV-1 chemotherapy” (Bioorg Med Chem, 2010).

In series [1] the test system is Human immunodeficiency virus 1. Nature of the series: Antiviral activity against HIV1 with reverse transcriptase E138K mutant infected in human MT4 cells assessed as protection against virus-induced cytopathogenicity after 4 days by MTT assay. Format: functional, organism-based. The settings on record: Human immunodeficiency virus 1, MT4, 96 h. In outline:
(§1)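 MT-4 cells at 1 × 10⁵ cells/mL were infected with the mutant HIV-1 at a multiplicity of infection of 0.02. Virus stocks were titred in MT-4 cells as CCID₅₀. Cells were plated at once onto serial compound dilutions, with DMSO stocks at 50 mM or higher. After 4 days at 37 °C, viable cells were counted by MTT. EC₅₀ is the concentration giving 50% protection from viral cytopathicity.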
On the technique in general: Protection from cytopathic effect is a common read-out in antiviral testing.

The subject of series [2] is Human immunodeficiency virus 1. The experiment in a line: Ratio of compound EC50 to efavirenz EC50 for HIV1 with reverse transcriptase Y188L mutant. Format: functional.
Series [3] has as its system Human immunodeficiency virus 1. The experiment in a line: Ratio of compound EC50 to delavirdine EC50 for wild type HIV1 3B. It is filed as functional.
Series [4] has as its system Human immunodeficiency virus 1. Nature of the series: Antiviral activity against wild type HIV1 LAI infected in human MT4 cells assessed as protection against virus-induced cytopathogenicity after 4 days by MTT assay. It is filed as functional, organism-based. The settings on record: Human immunodeficiency virus 1, LAI, MT4, 96 h.
Series [5] concerns Human immunodeficiency virus 2. The experiment in a line: Antiviral activity against wild type HIV2 ROD infected in human MT4 cells assessed as protection against virus-induced cytopathogenicity after 4 days by MTT assay. Format: functional, organism-based. The settings on record: Human immunodeficiency virus 2, ISOLATE ROD, MT4, 96 h. The method, boiled down: (§2)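 MT-4 cells at 1 × 10⁵ cells/mL infected at multiplicity of infection 0.02, then immediately plated onto serial dilutions of compound (DMSO stocks of 50 mM or higher). After 4 days at 37 °C, viable cells counted by MTT. […] Virus stocks titrated in MT-4 cells as CCID50.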

Series [6] relates to Human immunodeficiency virus 1. Nature of the series: Antiviral activity against HIV1 with reverse transcriptase L100I mutant infected in human MT4 cells assessed as protection against virus-induced cytopathogenicity after 4 days by MTT assay. The settings on record: Human immunodeficiency virus 1, MT4, 96 h. Format: functional, organism-based. The method, boiled down: as §1

Series [7] relates to Human immunodeficiency virus 1. The experiment in a line: Antiviral activity against wild type HIV1 3B infected in human MT4 cells assessed as protection against virus-induced cytopathogenicity after 4 days by MTT assay. The settings on record: Human immunodeficiency virus 1, 3B, MT4, 96 h. It is filed as functional, organism-based. The method, boiled down:
as §2

The subject of series [8] is Human immunodeficiency virus 1. Nature of the series: Antiviral activity against HIV1 with reverse transcriptase Y181C mutant infected in human MT4 cells assessed as protection against virus-induced cytopathogenicity after 4 days by MTT assay. Format: functional, organism-based. The settings on record: Human immunodeficiency virus 1, MT4, 96 h. In outline: as §1
Series [9] can be described thus: Selectivity index, CC50 for human MT4 cells to EC50 for wild type HIV1 3B. The settings on record: read-out: Ratio CC50/EC50. It is filed as toxicity, cell-based. The method, boiled down: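 Selectivity index is calculated as CC50 in uninfected MT-4 cells divided by EC50 against HIV-1 IIIB. Both come from parallel 4-day MTT readings at 37 °C, with infection at multiplicity of infection 0.02.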

The test system of series [10] is Human immunodeficiency virus 1. The experiment in a line: Antiviral activity against HIV1 with reverse transcriptase K103N mutant infected in human MT4 cells assessed as protection against virus-induced cytopathogenicity after 4 days by MTT assay. Format: functional, organism-based. The settings on record: Human immunodeficiency virus 1, MT4, 96 h.
The test system of series [11] is Human immunodeficiency virus 1. The experiment in a line: Ratio of compound EC50 to nevirapine EC50 for wild type HIV1 3B. Format: functional.
Series [12] has as its system Human immunodeficiency virus 1. The experiment in a line: Antiviral activity against HIV1 with reverse transcriptase F227L, V106A mutant infected in human MT4 cells assessed as protection against virus-induced cytopathogenicity after 4 days by MTT assay. It is filed as functional, organism-based. The settings on record: Human immunodeficiency virus 1, MT4, 96 h. In outline:
as §1

The test system of series [13] is Human immunodeficiency virus 1. Nature of the series: Antiviral activity against HIV1 with reverse transcriptase Y188L mutant infected in human MT4 cells assessed as protection against virus-induced cytopathogenicity after 4 days by MTT assay. The settings on record: Human immunodeficiency virus 1, MT4, 96 h. It is filed as functional, organism-based. In outline:
as §1

Series [14] in a line: Cytotoxicity against human MT4 cells after 4 days by MTT assay. It is filed as cell-based. The method, boiled down: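 Uninfected MT-4 cells were run in parallel with the antiviral plates and exposed to serial compound dilutions (DMSO stocks of 50 mM or higher) for 4 days at 37 °C. Viability was read by MTT.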
The subject of series [15] is Human immunodeficiency virus 1. The experiment in a line: Antiviral activity against HIV1 with reverse transcriptase K103N, Y181C mutant infected in human MT4 cells assessed as protection against virus-induced cytopathogenicity after 4 days by MTT assay. Format: functional, organism-based. The settings on record: Human immunodeficiency virus 1, MT4, 96 h. The method, boiled down:
as §1

A value given as a limit tells only on which side of the number the result lay.

Usually EC50 stands for the concentration giving half of the maximal effect. By CC50 is commonly meant the concentration giving 50% cytotoxicity. Read a low CC50 as greater toxicity to the cells. Consider `Cc1cc(C#N)cc(C)c1Oc1nc(Nc2ccc(C#N)cc2)nc2ccccc12`, for which the EC50 stood at 11 nM in [1]; 2.3 nM in series [4]; 32000 nM in [5]; 18 nM in series [6]; 1.8 nM in series [7]; 31 nM in series [8]. Also, the EC50 is no more than 3.6 nM in [10], 107 nM in [12], 36 nM in series [13] and 60 nM in series [15]. In addition, the Ratio stood at 6 in series [2], 266 in series [3] and 731 in [11]. Further, the selectivity ratio in series [9] was found to be 112000. The cytotoxic concentration (CC50) at 96 h in [14] turned out to be 203000 nM.
